# Experimental data published in ChEMBL document CHEMBL3808334, “Synthesis and in vitro evaluation of novel triazine analogues as anticancer agents and their interaction studies with bovine serum albumin” (Eur J Med Chem, 2016).
# What was measured:
# Type in all cases: functional
# [1] = Growth inhibition of human Hs 578T cells assessed as cell growth at 10^-5 M incubated for 48 hrs by sulforhodamine B assay; details: read-out: Activity
# [2] = tested on: MDA-MB-435; experiment: Growth inhibition of human MDA-MB-435 cells assessed as cell growth at 10^-8 M incubated for 48 hrs by sulforhodamine B assay; details: MDA-MB-435, 48 h, read-out: Activity
# [3] = Growth inhibition of human UACC62 cells incubated for 48 hrs by sulforhodamine B assay; details: UACC-62, 48 h
# Method in brief: (§1)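 Cells were plated at 5,000–40,000 per well according to doubling time and preincubated 24 h at 37 °C in 5% CO2; time-zero plates were then TCA-fixed. Five concentrations (10-fold or ½-log dilutions, DMSO stock) were incubated 48 h. Cells were TCA-fixed, stained with 0.4% SRB and read at 515 nm. GI50 was taken where [(Ti−Tz)/(C−Tz)]×100 = 50.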
# [4] = tested on: A549; experiment: Growth inhibition of human A549/ATCC cells assessed as cell growth at 10^-7 M incubated for 48 hrs by sulforhodamine B assay; details: A549, 48 h, read-out: Activity
# Method in brief: (§2)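 Five-dose assay: five concentrations from 10-fold or ½-log serial dilutions. Cells are plated at 5,000–40,000 per well according to doubling time, grown 24 h, then exposed 48 h at 37 °C, 5% CO₂. Fixed with cold 50% TCA (final addition) for 60 min at 4 °C and stained with 0.4% SRB in 1% acetic acid. Bound dye is solubilized in 10 mM Tris base and read at 515 nm. GI₅₀ is where [(Ti−Tz)/(C−Tz)]×100 = 50, with a time-zero plate as Tz.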
# [5] = tested on: NCI-H460; experiment: Growth inhibition of human NCI-H460 cells assessed as cell growth at 10^-7 M incubated for 48 hrs by sulforhodamine B assay; details: NCI-H460, 48 h, read-out: Activity
# [6] = Growth inhibition of human HCT116 cells assessed as cell growth at 10^-5 M incubated for 48 hrs by sulforhodamine B assay; details: HCT-116, 48 h, read-out: Activity
# Method in brief: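 Cells seeded at 5,000–40,000/well according to doubling time and preincubated 24 h at 37 °C, 5% CO2. Time-zero plates were TCA-fixed. DMSO concentrate was diluted in medium with 50 µg/ml gentamicin to give five concentrations (10-fold or ½ log steps), then exposed 48 h. Cells were TCA-fixed, stained with 0.4% SRB and read at 515 nm. Percent growth was taken against time-zero and control; GI50, TGI and LC50 derived.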
# [7] = tested on: NCI-H460; experiment: Growth inhibition of human NCI-H460 cells assessed as cell growth at 10^-5 M incubated for 48 hrs by sulforhodamine B assay; details: NCI-H460, 48 h, read-out: Activity
# [8] = Growth inhibition of human CNS cancer cells incubated for 48 hrs by sulforhodamine B assay; details: Cancer cell lines; for CC50: read-out: LC50 (the source's name); method in brief: as §2
# [9] = tested on: SN12C; experiment: Growth inhibition of human SN12C cells assessed as cell growth at 10^-4 M incubated for 48 hrs by sulforhodamine B assay; details: read-out: Activity
# [10] = Growth inhibition of human TK10 cells assessed as cell growth at 10 uM incubated for 48 hrs by sulforhodamine B assay; details: TK-10, 48 h, read-out: Activity
# [11] = tested on: MCF7; experiment: Growth inhibition of human MCF7 cells assessed as cell growth at 10^-8 M incubated for 48 hrs by sulforhodamine B assay; details: MCF7, 48 h, read-out: Activity
# [12] = Growth inhibition of human HOP92 cells assessed as cell growth at 10^-8 M incubated for 48 hrs by sulforhodamine B assay; details: HOP-92, 48 h, read-out: Activity
# [13] = Growth inhibition of human breast cancer cells incubated for 48 hrs by sulforhodamine B assay; details: Cancer cell lines; for CC50: read-out: LC50 (the source's name)
# [14] = Growth inhibition of human SF539 cells incubated for 48 hrs by sulforhodamine B assay; details: SF-539, 48 h; method in brief: as §1
# [15] = tested on: NCI-H23; experiment: Growth inhibition of human NCI-H23 cells assessed as cell growth at 10^-4 M incubated for 48 hrs by sulforhodamine B assay; details: NCI-H23, 48 h, read-out: Activity
# [16] = Growth inhibition of human melanoma cells incubated for 48 hrs by sulforhodamine B assay; details: Melanoma cell; for CC50: read-out: LC50 (the source's name)
# [17] = tested on: NCI/ADR-RES; experiment: Growth inhibition of human NCI/ADR-RES cells assessed as cell growth at 10^-8 M incubated for 48 hrs by sulforhodamine B assay; details: read-out: Activity
# [18] = Growth inhibition of human HOP62 cells assessed as cell growth at 10^-8 M incubated for 48 hrs by sulforhodamine B assay; details: HOP-62, 48 h, read-out: Activity
# [19] = Growth inhibition of human SW620 cells assessed as cell growth at 10^-7 M incubated for 48 hrs by sulforhodamine B assay; details: SW-620, 48 h, read-out: Activity
# [20] = tested on: ACHN; experiment: Growth inhibition of human ACHN cells assessed as cell growth at 10 uM incubated for 48 hrs by sulforhodamine B assay; details: read-out: Activity
# Method in brief: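 One-dose screen at 10 µM final. Cells are plated at 5,000–40,000 per well according to doubling time and preincubated 24 h at 37 °C, 5% CO₂. Compound (DMSO stock diluted in medium with 50 µg/ml gentamicin) is then added for 48 h. Growth percent is read by sulforhodamine B staining, absorbance at 515 nm.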
# [21] = tested on: NCI-H226; experiment: Growth inhibition of human NCI-H226 cells assessed as cell growth at 10 uM incubated for 48 hrs by sulforhodamine B assay; details: NCI-H226, 48 h, read-out: Activity
# [22] = tested on: NCI-H322M; experiment: Growth inhibition of human NCI-H322M cells assessed as cell growth at 10^-6 M incubated for 48 hrs by sulforhodamine B assay; details: read-out: Activity
# [23] = Growth inhibition of human UACC62 cells assessed as cell growth at 10^-8 M incubated for 48 hrs by sulforhodamine B assay; details: UACC-62, 48 h, read-out: Activity
# [24] = tested on: SR; experiment: Growth inhibition of human SR cells assessed as cell growth at 10^-6 M incubated for 48 hrs by sulforhodamine B assay; details: read-out: Activity
# [25] = Growth inhibition of human OVCAR8 cells assessed as cell growth at 10^-8 M incubated for 48 hrs by sulforhodamine B assay; details: OVCAR-8, 48 h, read-out: Activity
# [26] = tested on: NCI-H460; experiment: Growth inhibition of human NCI-H460 cells assessed as cell growth at 10^-4 M incubated for 48 hrs by sulforhodamine B assay; details: NCI-H460, 48 h, read-out: Activity
# [27] = tested on: K562; experiment: Growth inhibition of human K562 cells incubated for 48 hrs by sulforhodamine B assay; details: K562, 48 h; method in brief: as §1
# [28] = read-out: LC50 (the source's name)
# [29] = read-out: pLC50 (the source's name) (converted)
smiles,measurement,setting,value
Fc1ccc(-c2nc(Nc3ccc(-c4nc5ccccc5[nH]4)cc3)nc(N3CCOCC3)n2)cc1,growth at 10 µM,[1],-13%
same,growth at 0.01 µM,[2],99%
same,GI50,[3]; read-out: GI50,1.7 µM
same,TGI,[3]; read-out: TGI,3.56 µM
same,GI50,[3]; read-out: pGI50 (converted),1.7 µM
same,TGI,[3]; read-out: pTGI (converted),3.55 µM
same,growth at 0.1 µM,[4],100%
same,growth at 0.1 µM,[5],103%
same,growth at 10 µM,[6],-84%
same,growth at 10 µM,[7],-22%
same,GI50,[8],2.23 µM
same,TGI,[8],11.8 µM
same,CC50,[8],8.47 µM
same,growth at 100 µM,[9],-21%
same,growth at 10 µM,[10],43.9%
same,growth at 0.01 µM,[11],94%
same,growth at 0.01 µM,[12],96%
same,GI50,[13],2.09 µM
same,TGI,[13],5.55 µM
same,CC50,[13],> 100 µM
same,GI50,[14]; read-out: GI50,1.63 µM
same,CC50,[14]; [28],8.47 µM
same,TGI,[14]; read-out: TGI,3.72 µM
same,GI50,[14]; read-out: pGI50 (converted),1.62 µM
same,CC50,[14]; [29],8.51 µM
same,TGI,[14]; read-out: pTGI (converted),3.72 µM
same,growth at 100 µM,[15],-15%
same,GI50,[16],1.91 µM
same,TGI,[16],4.04 µM
same,CC50,[16],7.43 µM
same,growth at 0.01 µM,[17],98%
same,growth at 0.01 µM,[18],98%
same,growth at 0.1 µM,[19],100%
same,growth at 10 µM,[20],9%
same,growth at 10 µM,[21],17.1%
same,growth at 1 µM,[22],93%
same,growth at 0.01 µM,[23],91%
same,growth at 1 µM,[24],37%
same,growth at 0.01 µM,[25],101%
same,growth at 100 µM,[26],-39%
same,GI50,[27]; read-out: GI50,2.45 µM
same,CC50,[27]; [28],> 100 µM
same,GI50,[27]; read-out: pGI50 (converted),2.45 µM
same,CC50,[27]; [29],> 100 µM
c1ccc2[nH]c(-c3ccc(Nc4nc(N5CCCCC5)nc(N5CCOCC5)n4)cc3)nc2c1,growth at 10 µM,[1],-6%
same,growth at 0.01 µM,[2],96%
same,GI50,[3]; read-out: GI50,1.96 µM
same,TGI,[3]; read-out: TGI,4.32 µM
same,GI50,[3]; read-out: pGI50 (converted),1.95 µM
same,TGI,[3]; read-out: pTGI (converted),4.37 µM
same,growth at 0.1 µM,[4],96%
same,growth at 0.1 µM,[5],98%
same,growth at 10 µM,[6],-67%
same,growth at 10 µM,[7],-26%
same,GI50,[8],2.54 µM
same,TGI,[8],23.2 µM
same,CC50,[8],46.6 µM
same,growth at 100 µM,[9],-12%
same,growth at 10 µM,[10],58.8%
same,growth at 0.01 µM,[11],95%
same,growth at 0.01 µM,[12],92%
same,GI50,[13],2.36 µM
same,TGI,[13],6.72 µM
same,CC50,[13],92.7 µM
same,GI50,[14]; read-out: GI50,2.14 µM
same,CC50,[14]; [28],28.5 µM
same,TGI,[14]; read-out: TGI,5.75 µM
same,GI50,[14]; read-out: pGI50 (converted),2.14 µM
same,CC50,[14]; [29],28.2 µM
same,TGI,[14]; read-out: pTGI (converted),5.75 µM
same,growth at 100 µM,[15],-26%
same,GI50,[16],1.95 µM
same,TGI,[16],4.18 µM
same,CC50,[16],11.8 µM
same,growth at 0.01 µM,[17],99%
same,growth at 0.01 µM,[18],96%
same,growth at 0.1 µM,[19],92%
same,growth at 10 µM,[20],22.9%
same,growth at 10 µM,[21],32.7%
same,growth at 1 µM,[22],93%
same,growth at 0.01 µM,[23],96%
same,growth at 1 µM,[24],44%
same,growth at 0.01 µM,[25],96%
same,growth at 100 µM,[26],-45%
same,GI50,[27]; read-out: GI50,2.84 µM
same,CC50,[27]; [28],> 100 µM
same,GI50,[27]; read-out: pGI50 (converted),2.82 µM
same,CC50,[27]; [29],> 100 µM
